Measured values from ChEMBL document CHEMBL3046679, “Design, synthesis, and biological activities of arylmethylamine substituted chlorotriazine and methylthiotriazine compounds” (J Agric Food Chem, 2011).
The source made the active and inactive calls.

Experiments:
Puccinia triticina [1] = experiment: Fungicidal activity against Puccinia triticina assessed as inhibition of disease development in compound treated leaf pieces at 200 ppm relative to untreated control (wheat-curative); assay type: functional
Summary of the method: (§1)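 Curative wheat leaf-piece test against Puccinia triticina. Leaf pieces inoculated with spores first, then treated with formulated compound at 200, 60 or 20 ppm. Disease scored 3–9 days after inoculation as percent inhibition versus untreated controls. Values are the mean across replicates.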

Puccinia triticina [2] = experiment: Fungicidal activity against Puccinia triticina assessed as inhibition of disease development in compound treated leaf pieces at 200 ppm relative to untreated control (wheat-preventative); assay type: functional
Summary of the method: (§2)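 Preventative leaf-piece test on host tissue (tomato, vine, wheat or barley). Formulated compound applied at 200, 60 and 20 ppm before spore inoculation. Disease scored 3–9 days after inoculation, depending on the pathogen, as percent inhibition of disease development versus untreated controls. Values are the mean across replicates.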

[3] = tested on: Blumeria graminis f. sp. tritici; experiment: Fungicidal activity against Blumeria graminis f. sp. tritici assessed as inhibition of disease development in compound treated leaf pieces at 200 ppm relative to untreated control (wheat-preventative); assay type: functional
Plasmopara viticola [4] = experiment: Fungicidal activity against Plasmopara viticola assessed as inhibition of disease development in compound treated leaf pieces at 200 ppm relative to untreated control (grapevine-preventative); assay type: functional; summary of the method: as §2
Phytophthora infestans [5] = experiment: Fungicidal activity against Phytophthora infestans assessed as inhibition of disease development in compound treated leaf pieces at 200 ppm relative to untreated control (tomato-preventative); assay type: functional; summary of the method: as §2
Phytophthora infestans [6] = experiment: Fungicidal activity against Phytophthora infestans assessed as inhibition of mycelia growth at 200 ppm; assay type: functional, organism-based
Zymoseptoria tritici = experiment: Fungicidal activity against Zymoseptoria tritici assessed as inhibition of mycelia growth at 100 ppm; assay type: functional, organism-based
Botrytis cinerea = experiment: Fungicidal activity against Botryotinia fuckeliana assessed as inhibition of mycelia growth at 2 ppm; assay type: functional, organism-based
Summary of the method: (§3)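 Mycelial growth test in 96-well plates: compound incorporated into artificial growth medium at 2 ppm, two replicates per rate. Each well scored 99 for complete, 55 for partial or 0 for no inhibition. Values are the mean across replicates; azoxystrobin and prochloraz used as positive controls.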

Fusarium graminearum = experiment: Fungicidal activity against Fusarium graminearum assessed as inhibition of mycelia growth at 2 ppm; assay type: functional, organism-based; summary of the method: as §3
Alternaria solani [7] = experiment: Fungicidal activity against Alternaria solani assessed as inhibition of mycelia growth at 2 ppm; assay type: functional, organism-based; summary of the method: as §3
Pythium dissimile = experiment: Fungicidal activity against Pythium dissimile assessed as inhibition of mycelia growth at 2 ppm; assay type: functional, organism-based; summary of the method: as §3
Digitaria sanguinalis [8] = experiment: Herbicidal activity against Digitaria sanguinalis (hairy crabgrass) assessed as growth inhibition at 1 kg/ha preemergence treatment by glasshouse test; assay type: functional; conditions: pre-emergence, read-out: GI
Summary of the method: (§4)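 Glasshouse screen with pre- or postemergence application at 1.0 kg/ha. Result given as percent inhibition of plant growth; norflurazon and glyphosate used as controls.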

Stellaria media [9] = experiment: Herbicidal activity against Stellaria media assessed as growth inhibition at 1 kg/ha preemergence treatment by glasshouse test; assay type: functional; conditions: pre-emergence, read-out: GI; summary of the method: as §4
Lolium perenne [10] = experiment: Herbicidal activity against Lolium perenne (perennial ryegrass) assessed as growth inhibition at 1 kg/ha preemergence treatment by glasshouse test; assay type: functional; conditions: pre-emergence, read-out: GI; summary of the method: as §4
Amaranthus retroflexus [11] = experiment: Herbicidal activity against Amaranthus retroflexus assessed as growth inhibition at 1 kg/ha preemergence treatment by glasshouse test; assay type: functional; conditions: pre-emergence, read-out: GI; summary of the method: as §4
Digitaria sanguinalis [12] = experiment: Herbicidal activity against Digitaria sanguinalis (hairy crabgrass) assessed as growth inhibition at 1 kg/ha postemergence treatment by glasshouse test; assay type: functional; conditions: post-emergence, read-out: GI; summary of the method: as §4
Stellaria media [13] = experiment: Herbicidal activity against Stellaria media assessed as growth inhibition at 1 kg/ha postemergence treatment by glasshouse test; assay type: functional; conditions: post-emergence, read-out: GI; summary of the method: as §4
Lolium perenne [14] = experiment: Herbicidal activity against Lolium perenne (perennial ryegrass) assessed as growth inhibition at 1 kg/ha postemergence treatment by glasshouse test; assay type: functional; conditions: post-emergence, read-out: GI; summary of the method: as §4
Amaranthus retroflexus [15] = experiment: Herbicidal activity against Amaranthus retroflexus assessed as growth inhibition at 1 kg/ha postemergence treatment by glasshouse test; assay type: functional; conditions: post-emergence, read-out: GI; summary of the method: as §4
Poa annua = experiment: Herbicidal activity against Poa annua assessed as growth inhibition at 32 ppm by 96-well plate test; assay type: functional; conditions: read-out: GI
Summary of the method: (§5)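 96-well plate herbicide screen: Arabidopsis thaliana at 10 ppm and Poa annua at 32 ppm, two replicates. Plates incubated seven days in a controlled-environment cabinet. Each replicate scored 0 (no visible effect) or 99 (herbicidal effect); values are the mean of the two. Atrazine used as reference.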

Arabidopsis thaliana = experiment: Herbicidal activity against Arabidopsis thaliana assessed as growth inhibition at 10 ppm by 96-well plate test; assay type: functional; conditions: read-out: GI; summary of the method: as §5
Echinochloa crus-galli [16] = experiment: Herbicidal activity against Echinochloa crus-galli (barnyard grass) at 1.5 kg/ha postemergence treatment measured after 10 days by glasshouse test; assay type: functional; conditions: post-emergence, 240 h
Summary of the method: (§6)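 Glasshouse pre/postemergence test, each treatment in triplicate. Above-ground fresh weight measured 10 days after treatment. Result expressed as percent inhibition versus control, from 0 (no control) to 100 (complete control); glyphosate used as positive control.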

Brassica napus [17] = experiment: Herbicidal activity against Brassica napus (oilseed rape) at 1.5 kg/ha postemergence treatment measured after 10 days by glasshouse test; assay type: functional; conditions: post-emergence, 240 h; summary of the method: as §6
Echinochloa crus-galli [18] = experiment: Herbicidal activity against Echinochloa crus-galli (barnyard grass) at 1.5 kg/ha preemergence treatment measured after 10 days by glasshouse test; assay type: functional; conditions: pre-emergence, 240 h; summary of the method: as §6
Brassica napus [19] = experiment: Herbicidal activity against Brassica napus (oilseed rape) at 1.5 kg/ha preemergence treatment measured after 10 days by glasshouse test; assay type: functional; conditions: pre-emergence, 240 h; summary of the method: as §6
Alternaria solani [20] = experiment: Fungicidal activity against Alternaria solani assessed as inhibition of disease development in compound treated leaf pieces at 20 ppm relative to untreated control (tomato-preventative); assay type: functional; summary of the method: as §2
Pyrenophora teres [21] = experiment: Fungicidal activity against Pyrenophora teres assessed as inhibition of disease development in compound treated leaf pieces at 20 ppm relative to untreated control (barley-preventative); assay type: functional; summary of the method: as §2
Parastagonospora nodorum = experiment: Fungicidal activity against Phaeosphaeria nodorum assessed as inhibition of disease development in compound treated leaf pieces at 20 ppm relative to untreated control (wheat preventative); assay type: functional; summary of the method: as §2
Puccinia triticina [22] = experiment: Fungicidal activity against Puccinia triticina assessed as inhibition of disease development in compound treated leaf pieces at 20 ppm relative to untreated control (wheat-curative); assay type: functional; summary of the method: as §1
Puccinia triticina [23] = experiment: Fungicidal activity against Puccinia triticina assessed as inhibition of disease development in compound treated leaf pieces at 20 ppm relative to untreated control (wheat-preventative); assay type: functional; summary of the method: as §2
[24] = tested on: Blumeria graminis f. sp. tritici; experiment: Fungicidal activity against Blumeria graminis f. sp. tritici assessed as inhibition of disease development in compound treated leaf pieces at 20 ppm relative to untreated control (wheat-preventative); assay type: functional
Plasmopara viticola [25] = experiment: Fungicidal activity against Plasmopara viticola assessed as inhibition of disease development in compound treated leaf pieces at 20 ppm relative to untreated control (grapevine-preventative); assay type: functional; summary of the method: as §2
Phytophthora infestans [26] = experiment: Fungicidal activity against Phytophthora infestans assessed as inhibition of disease development in compound treated leaf pieces at 20 ppm relative to untreated control (tomato-preventative); assay type: functional; summary of the method: as §2
Alternaria solani [27] = experiment: Fungicidal activity against Alternaria solani assessed as inhibition of disease development in compound treated leaf pieces at 60 ppm relative to untreated control (tomato-preventative); assay type: functional; summary of the method: as §2
Pyrenophora teres [28] = experiment: Fungicidal activity against Pyrenophora teres assessed as inhibition of disease development in compound treated leaf pieces at 60 ppm relative to untreated control (barley-preventative); assay type: functional; summary of the method: as §2
Puccinia triticina [29] = experiment: Fungicidal activity against Puccinia triticina assessed as inhibition of disease development in compound treated leaf pieces at 60 ppm relative to untreated control (wheat-curative); assay type: functional; summary of the method: as §1
Puccinia triticina [30] = experiment: Fungicidal activity against Puccinia triticina assessed as inhibition of disease development in compound treated leaf pieces at 60 ppm relative to untreated control (wheat-preventative); assay type: functional; summary of the method: as §2
[31] = tested on: Blumeria graminis f. sp. tritici; experiment: Fungicidal activity against Blumeria graminis f. sp. tritici assessed as inhibition of disease development in compound treated leaf pieces at 60 ppm relative to untreated control (wheat-preventative); assay type: functional
Plasmopara viticola [32] = experiment: Fungicidal activity against Plasmopara viticola assessed as inhibition of disease development in compound treated leaf pieces at 60 ppm relative to untreated control (grapevine-preventative); assay type: functional; summary of the method: as §2
Phytophthora infestans [33] = experiment: Fungicidal activity against Phytophthora infestans assessed as inhibition of disease development in compound treated leaf pieces at 60 ppm relative to untreated control (tomato-preventative); assay type: functional; summary of the method: as §2
Alternaria solani [34] = experiment: Fungicidal activity against Alternaria solani assessed as inhibition of disease development in compound treated leaf pieces at 200 ppm relative to untreated control (tomato-preventative); assay type: functional; summary of the method: as §2
Pyrenophora teres [35] = experiment: Fungicidal activity against Pyrenophora teres assessed as inhibition of disease development in compound treated leaf pieces at 200 ppm relative to untreated control (barley-preventative); assay type: functional; summary of the method: as §2
Triticum aestivum [36] = experiment: Phytotoxicity against Triticum aestivum (wheat) plant at 60 ppm; assay type: organism-based; conditions: in vivo
Triticum aestivum [37] = experiment: Phytotoxicity against Triticum aestivum (wheat) plant at 200 ppm; assay type: organism-based; conditions: in vivo
Heliothis virescens = experiment: Insecticidal activity against Lepidoptera Heliothis virescens (tobacco budworm) assessed as mortality at 1000 ppm by leaf-disk assay; assay type: functional, organism-based
Summary of the method: (§7)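 Leaf-disk assay at 1000 ppm, three replicates. Plates kept 5–9 days in controlled-environment cabinets. Mortality judged against untreated wells: 99 for significant mortality, 0 otherwise. Values are the mean of three; thiamethoxam and indoxacarb used as positive controls.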

Aphididae = experiment: Insecticidal activity against Aphididae (aphids) assessed as mortality at 1000 ppm by leaf-disk assay; assay type: functional, organism-based; summary of the method: as §7

CC(C)Nc1nc(Cl)nc(NCc2ccc(Cl)nc2)n1
90%: inhibition at 200 ppm [3]
active: inhibition (Zymoseptoria tritici)
70%: inhibition of growth at 1000 g/ha (Lolium perenne [10]) | inhibition at 60 ppm (Puccinia triticina [30])
80%: inhibition of growth at 1000 g/ha (Stellaria media [9]) | inhibition of growth at 1000 g/ha (Lolium perenne [14])
inactive: inhibition (Phytophthora infestans [6]) | inhibition (Botrytis cinerea) | inhibition (Fusarium graminearum) | inhibition (Alternaria solani [7]) | inhibition (Pythium dissimile) | mortality (Heliothis virescens) | mortality (Aphididae)
68.6%: inhibition at 1500 g/ha (Echinochloa crus-galli [16])
100%: inhibition at 200 ppm (Puccinia triticina [1]) | inhibition at 200 ppm (Puccinia triticina [2]) | inhibition of growth at 1000 g/ha (Amaranthus retroflexus [11]) | inhibition of growth at 1000 g/ha (Stellaria media [13]) | inhibition of growth at 1000 g/ha (Amaranthus retroflexus [15]) | inhibition at 1500 g/ha (Brassica napus [17]) | inhibition at 1500 g/ha (Brassica napus [19]) | inhibition at 20 ppm (Puccinia triticina [22]) | inhibition at 60 ppm (Puccinia triticina [29])
68.9%: inhibition at 1500 g/ha (Echinochloa crus-galli [18])
Toxic: Activity (Triticum aestivum [36]) | Activity (Triticum aestivum [37])
0%: inhibition at 200 ppm (Plasmopara viticola [4]) | inhibition at 200 ppm (Phytophthora infestans [5]) | inhibition of growth at 1000 g/ha (Digitaria sanguinalis [8]) | inhibition of growth at 1000 g/ha (Digitaria sanguinalis [12]) | inhibition of growth at 32 ppm (Poa annua) | inhibition at 20 ppm (Alternaria solani [20]) | inhibition at 20 ppm (Pyrenophora teres [21]) | inhibition at 20 ppm (Parastagonospora nodorum) | inhibition at 20 ppm (Puccinia triticina [23]) | inhibition at 20 ppm [24] | inhibition at 20 ppm (Plasmopara viticola [25]) | inhibition at 20 ppm (Phytophthora infestans [26]) | inhibition at 60 ppm (Alternaria solani [27]) | inhibition at 60 ppm (Pyrenophora teres [28]) | inhibition at 60 ppm [31] | inhibition at 60 ppm (Plasmopara viticola [32]) | inhibition at 60 ppm (Phytophthora infestans [33]) | inhibition at 200 ppm (Alternaria solani [34]) | inhibition at 200 ppm (Pyrenophora teres [35])
99%: inhibition of growth at 10 ppm (Arabidopsis thaliana)
